In general, IC50 refers to the concentration at which inhibition is half-maximal. Read a low IC50 as higher potency.

Results on 6 molecules are retold here after ChEMBL document CHEMBL1833854, “2,5-Disubstituted-1,3,4-oxadiazoles/thiadiazole as surface recognition moiety: design and synthesis of novel hydroxamic acid based histone deacetylase inhibitors” (Bioorg Med Chem Lett, 2011).

In one test the target is Histone deacetylase 1 (Homo sapiens, UniProt Q13547). The test can be described thus: Inhibition of HDAC1 by fluorescent activity assay.
Sequence of Histone deacetylase 1 (Q13547 whole entry): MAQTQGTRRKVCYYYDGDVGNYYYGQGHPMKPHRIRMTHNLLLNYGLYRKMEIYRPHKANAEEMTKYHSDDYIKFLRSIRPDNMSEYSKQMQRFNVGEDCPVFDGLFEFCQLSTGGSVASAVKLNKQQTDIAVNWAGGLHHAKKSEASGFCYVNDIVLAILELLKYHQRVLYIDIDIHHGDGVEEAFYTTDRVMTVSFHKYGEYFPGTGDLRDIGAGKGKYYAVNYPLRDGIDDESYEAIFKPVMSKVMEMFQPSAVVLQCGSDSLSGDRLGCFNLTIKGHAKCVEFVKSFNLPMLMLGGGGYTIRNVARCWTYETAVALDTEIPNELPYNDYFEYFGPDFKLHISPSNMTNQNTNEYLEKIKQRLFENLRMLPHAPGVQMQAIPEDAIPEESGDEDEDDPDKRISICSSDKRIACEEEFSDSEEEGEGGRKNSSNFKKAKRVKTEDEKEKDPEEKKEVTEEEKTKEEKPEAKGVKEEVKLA
Test [1] can be described thus: Antitumor activity against mouse EAC cells transplanted in Swiss albino mouse assessed as tumor weight inhibition in ascetic fluid at 0.2 mmol/kg, ip administered qd for 7 days measured on 8th day. The following applies: Ehrlich, 168 h, read-out: GI. Type of test: functional. The gist of the method:
(§1)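 Ehrlich ascites carcinoma cells (9 days old) were taken from a donor mouse into sterile isotonic saline and adjusted to 10 × 10⁶ cells/mL. Mice received 0.1 mL per 10 g ip on day 0. Compound in PBS pH 7.2 (0.1 mL/10 g) was given ip on days 1–7 at 24-h intervals; controls received vehicle only. On day 8, after 6 h fasting, peritoneal cells were counted and ascitic fluid weight was taken from body weight before and after fluid removal.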

Test [2] is described as follows: Antitumor activity against mouse EAC cells transplanted in Swiss albino mouse assessed as tumor cell inhibition in ascetic fluid at 0.2 mmol/kg, ip administered qd for 7 days measured on 8th day. Type of test: functional. To be noted: Ehrlich, 168 h, read-out: GI. The gist of the method: as §1
In a further test the test system is HCT-116. The test can be described thus: Antiproliferative activity against human HCT116 cells by MTT assay. Type of test: functional, cell-based. (Tetrazolium assays rely on reduction of a dye to a coloured formazan, in cell work by metabolically active cells.)
Test [3] in a line: Antitumor activity against mouse EAC cells transplanted in Swiss albino mouse assessed as tumor cell inhibition in ascetic fluid at 1 mg/kg, ip administered qd for 7 days measured on 8th day. Type of test: functional. The following applies: Ehrlich, 168 h, route intraperitoneal, read-out: GI. The gist of the method:
(§2)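 Swiss albino mice were inoculated ip on day 0 with 9-day-old Ehrlich ascites carcinoma cells from a donor mouse (10 × 10⁶ cells/mL in isotonic saline, 0.1 mL per 10 g). Mitomycin-C served as the standard at 1 mg/kg; controls received vehicle only. Mice were sacrificed on day 8 after 6 h without food and water. Peritoneal fluid cells were counted, and ascitic fluid weight came from body weight before and after draining the cavity.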

Test [4] is described as follows: Antitumor activity against mouse EAC cells transplanted in Swiss albino mouse assessed as tumor weight inhibition in ascetic fluid at 1 mg/kg, ip administered qd for 7 days measured on 8th day. Type of test: functional. The following applies: Ehrlich, 168 h, route intraperitoneal, read-out: GI. The gist of the method: as §2

In the case of `O=C(NO)c1cnc(Nc2nnc(-c3ccc(F)cc3)o2)nc1`, the IC50 turned out to be 9 nM against Histone deacetylase 1 and 60 nM in the test with HCT-116. Further, the inhibition in vivo at 200 µmol/kg in test [1] is 24.1%; in test [2], 16.4%.
For the molecule `CN(C)c1ccc(-c2nnc(Nc3ncc(C(=O)NO)cn3)o2)cc1`, the figures for the IC50 at Histone deacetylase 1 and with HCT-116 were 9 nM and 200 nM, respectively. For the same molecule, the inhibition in vivo at 200 µmol/kg is 55.5% in test [1] and 56.8% in test [2].
As for `O=C(NO)c1cnc(Nc2nnc(-c3ccccc3)s2)nc1`, the values for the half-inhibitory concentration (IC50) against Histone deacetylase 1 and in the test with HCT-116 were 8 nM and 80 nM, respectively. Also, the inhibition in vivo at 200 µmol/kg in test [1] was 14.2%; in test [2], 29.5%.
As to `O=C(NO)c1cnc(Nc2nnc(-c3ccc(Cl)cc3)s2)nc1`, the IC50 stood at 10 nM at Histone deacetylase 1 and 160 nM in the test on HCT-116. Besides, the inhibition in vivo at 200 µmol/kg in test [1] amounted to 48.3%; in test [2], 32%.
For `CN(C)c1ccc(-c2nnc(Nc3ncc(C(=O)NO)cn3)s2)cc1`, in that order: 11 nM, 200 nM, 61.1% and 51.1%.
As to `CO[C@@]12[C@H](COC(N)=O)C3=C(C(=O)C(C)=C(N)C3=O)N1C[C@@H]1N[C@@H]12` [MITOMYCIN], the inhibition in vivo at 1 mg/kg in test [3] and in test [4] was 100% each time.
